Measured values as given in ChEMBL document CHEMBL3797186, “Single Residue Substitutions That Confer Voltage-Gated Sodium Ion Channel Subtype Selectivity in the NaV1.7 Inhibitory Peptide GpTx-1” (J Med Chem, 2016).
Positions of bridges follow the written chain, without caps; N, C: chain ends. Residues, ends and D or L forms follow the SMILES beside them.

Key:
[1] = molecular target: Sodium channel protein type 9 subunit alpha (Homo sapiens, UniProt Q15858); test: Inhibition of human Nav1.7 expressed in HEK293 cells assessed as inward peak current by ion-works quattro patch clamp electrophysiology method; format: cell-based
[2] = molecular target: Sodium channel protein type 5 subunit alpha (Homo sapiens, UniProt Q14524); test: Inhibition of human Nav1.5 expressed in HEK293 cells assessed as inward peak current by ion-works quattro patch clamp electrophysiology method; format: cell-based
Procedure, shortened: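 Stable HEK293 line expressing human NaV1.5, recorded by population patch clamp on the IonWorks Quattro.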

Sodium channel protein type 5 subunit alpha, sequence (Q14524 whole entry): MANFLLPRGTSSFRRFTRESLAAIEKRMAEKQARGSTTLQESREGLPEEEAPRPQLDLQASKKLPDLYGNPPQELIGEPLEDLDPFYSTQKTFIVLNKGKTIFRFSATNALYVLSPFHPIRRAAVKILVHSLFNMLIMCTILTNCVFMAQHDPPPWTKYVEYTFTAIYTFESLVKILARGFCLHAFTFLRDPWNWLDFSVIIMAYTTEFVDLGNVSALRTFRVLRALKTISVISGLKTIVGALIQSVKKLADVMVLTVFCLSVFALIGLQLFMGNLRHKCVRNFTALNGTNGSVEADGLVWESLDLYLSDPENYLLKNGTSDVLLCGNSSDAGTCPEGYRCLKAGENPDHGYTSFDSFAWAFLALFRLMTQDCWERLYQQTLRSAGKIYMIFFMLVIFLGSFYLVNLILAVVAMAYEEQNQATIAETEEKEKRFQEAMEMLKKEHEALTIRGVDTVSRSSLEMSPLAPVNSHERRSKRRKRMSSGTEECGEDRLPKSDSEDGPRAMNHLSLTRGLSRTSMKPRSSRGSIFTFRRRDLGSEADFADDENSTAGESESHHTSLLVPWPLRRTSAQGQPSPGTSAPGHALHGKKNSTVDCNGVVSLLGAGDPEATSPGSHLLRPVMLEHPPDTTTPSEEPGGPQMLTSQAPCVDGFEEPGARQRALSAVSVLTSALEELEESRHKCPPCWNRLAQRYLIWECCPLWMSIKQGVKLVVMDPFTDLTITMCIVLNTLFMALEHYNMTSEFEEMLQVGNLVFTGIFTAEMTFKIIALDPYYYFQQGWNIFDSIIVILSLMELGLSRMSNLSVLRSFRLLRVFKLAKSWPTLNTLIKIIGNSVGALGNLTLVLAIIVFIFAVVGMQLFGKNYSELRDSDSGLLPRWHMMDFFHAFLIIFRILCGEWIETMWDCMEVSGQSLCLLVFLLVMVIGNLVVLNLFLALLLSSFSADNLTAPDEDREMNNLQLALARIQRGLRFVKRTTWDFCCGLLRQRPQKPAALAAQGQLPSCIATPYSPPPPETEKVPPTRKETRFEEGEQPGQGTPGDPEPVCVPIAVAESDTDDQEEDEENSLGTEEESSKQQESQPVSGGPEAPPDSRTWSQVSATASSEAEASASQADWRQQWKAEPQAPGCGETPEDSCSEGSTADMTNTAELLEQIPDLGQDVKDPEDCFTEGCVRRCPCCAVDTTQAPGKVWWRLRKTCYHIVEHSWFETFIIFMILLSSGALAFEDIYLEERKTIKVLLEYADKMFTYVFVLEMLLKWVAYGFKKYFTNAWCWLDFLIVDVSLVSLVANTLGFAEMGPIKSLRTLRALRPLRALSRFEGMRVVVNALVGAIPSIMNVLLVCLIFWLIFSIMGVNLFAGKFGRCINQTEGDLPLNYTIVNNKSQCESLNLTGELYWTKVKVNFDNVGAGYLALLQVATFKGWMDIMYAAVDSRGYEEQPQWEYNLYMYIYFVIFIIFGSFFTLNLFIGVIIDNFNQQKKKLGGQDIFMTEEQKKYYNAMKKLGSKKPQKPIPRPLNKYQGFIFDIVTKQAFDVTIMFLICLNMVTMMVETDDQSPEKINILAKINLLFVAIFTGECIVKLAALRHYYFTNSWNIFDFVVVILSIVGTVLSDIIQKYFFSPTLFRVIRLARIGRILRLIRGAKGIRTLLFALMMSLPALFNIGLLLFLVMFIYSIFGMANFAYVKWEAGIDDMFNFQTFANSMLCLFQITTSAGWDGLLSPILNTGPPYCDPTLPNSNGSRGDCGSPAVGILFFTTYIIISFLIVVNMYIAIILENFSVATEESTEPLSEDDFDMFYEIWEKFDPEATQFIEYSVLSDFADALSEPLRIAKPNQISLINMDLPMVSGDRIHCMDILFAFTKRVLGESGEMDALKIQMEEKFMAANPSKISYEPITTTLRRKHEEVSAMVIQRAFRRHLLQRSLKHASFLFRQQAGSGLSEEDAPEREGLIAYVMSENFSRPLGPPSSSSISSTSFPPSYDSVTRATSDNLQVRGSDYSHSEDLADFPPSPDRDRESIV
Sodium channel protein type 9 subunit alpha, sequence (Q15858 whole entry): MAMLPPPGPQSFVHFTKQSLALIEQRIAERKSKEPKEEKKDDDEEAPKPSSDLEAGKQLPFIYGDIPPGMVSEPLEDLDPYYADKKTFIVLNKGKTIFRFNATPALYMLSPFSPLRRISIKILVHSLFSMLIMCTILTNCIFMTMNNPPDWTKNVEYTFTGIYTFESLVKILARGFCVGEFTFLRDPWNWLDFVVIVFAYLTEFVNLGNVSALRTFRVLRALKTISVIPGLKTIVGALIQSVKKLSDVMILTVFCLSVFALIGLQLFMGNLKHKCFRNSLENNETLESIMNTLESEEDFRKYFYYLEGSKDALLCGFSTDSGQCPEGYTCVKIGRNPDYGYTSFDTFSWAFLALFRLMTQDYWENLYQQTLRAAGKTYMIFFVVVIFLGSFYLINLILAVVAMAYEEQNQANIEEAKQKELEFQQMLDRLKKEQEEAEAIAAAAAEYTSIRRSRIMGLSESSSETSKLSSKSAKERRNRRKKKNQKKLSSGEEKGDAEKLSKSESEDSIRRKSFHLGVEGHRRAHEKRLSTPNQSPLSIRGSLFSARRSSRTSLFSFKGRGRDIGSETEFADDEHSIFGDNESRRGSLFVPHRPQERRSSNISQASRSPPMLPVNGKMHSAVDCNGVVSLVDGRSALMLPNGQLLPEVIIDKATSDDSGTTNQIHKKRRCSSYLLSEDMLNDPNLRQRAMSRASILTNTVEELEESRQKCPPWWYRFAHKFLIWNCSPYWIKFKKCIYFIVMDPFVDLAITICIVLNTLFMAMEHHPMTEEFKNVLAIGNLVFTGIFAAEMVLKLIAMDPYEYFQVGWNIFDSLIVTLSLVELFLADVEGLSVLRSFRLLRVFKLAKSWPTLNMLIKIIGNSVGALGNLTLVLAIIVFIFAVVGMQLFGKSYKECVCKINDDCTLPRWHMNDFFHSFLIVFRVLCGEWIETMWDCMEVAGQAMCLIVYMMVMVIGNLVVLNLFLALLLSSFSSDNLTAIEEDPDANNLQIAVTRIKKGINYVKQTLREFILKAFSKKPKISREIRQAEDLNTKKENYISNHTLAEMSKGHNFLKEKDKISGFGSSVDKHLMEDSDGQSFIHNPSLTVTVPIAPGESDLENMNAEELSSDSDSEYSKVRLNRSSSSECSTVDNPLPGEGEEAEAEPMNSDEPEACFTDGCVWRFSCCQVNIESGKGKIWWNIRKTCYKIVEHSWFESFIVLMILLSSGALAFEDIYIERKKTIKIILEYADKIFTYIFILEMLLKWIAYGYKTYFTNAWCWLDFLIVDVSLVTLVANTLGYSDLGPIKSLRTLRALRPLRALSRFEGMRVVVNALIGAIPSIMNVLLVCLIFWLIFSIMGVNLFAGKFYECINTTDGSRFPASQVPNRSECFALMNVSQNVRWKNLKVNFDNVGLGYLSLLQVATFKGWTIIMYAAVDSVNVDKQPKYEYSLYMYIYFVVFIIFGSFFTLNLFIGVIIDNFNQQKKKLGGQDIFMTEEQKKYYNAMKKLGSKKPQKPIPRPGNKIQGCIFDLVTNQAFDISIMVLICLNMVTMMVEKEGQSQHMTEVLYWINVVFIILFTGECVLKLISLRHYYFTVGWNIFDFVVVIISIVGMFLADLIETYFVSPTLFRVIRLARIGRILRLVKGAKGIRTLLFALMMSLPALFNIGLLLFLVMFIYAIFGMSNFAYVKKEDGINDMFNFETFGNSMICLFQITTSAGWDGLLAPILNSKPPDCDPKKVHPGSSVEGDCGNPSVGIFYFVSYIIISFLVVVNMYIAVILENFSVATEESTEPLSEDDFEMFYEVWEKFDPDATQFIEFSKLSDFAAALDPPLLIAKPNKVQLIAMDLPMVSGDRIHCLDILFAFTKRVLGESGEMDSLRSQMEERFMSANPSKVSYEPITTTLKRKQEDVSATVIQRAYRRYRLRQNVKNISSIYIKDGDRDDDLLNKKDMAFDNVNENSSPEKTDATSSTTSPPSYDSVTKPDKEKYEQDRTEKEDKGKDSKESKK

SMILES | IC50 [1] [µM] | IC50 [2] [µM]
CC[C@H](C)[C@@H]1NC(=O)[C@@H]2CSSC[C@@H]3NC(=O)[C@H](C(C)C)NC(=O)[C@H](CC(C)C)NC(=O)[C@H](CC(N)=O)NC(=O)[C@@H]4CCCN4C(=O)[C@H](CCCNC(=N)N)NC(=O)[C@H](CSSC[C@H](NC(=O)[C@@H](N)CC(=O)O)C(=O)N[C@@H](CC(C)C)C(=O)NCC(=O)N[C@@H](Cc4ccccc4)C(=O)N[C@@H](Cc4cc5ccccc5[nH]4)C(=O)N[C@@H](CCCNC(=N)N)C(=O)N[C@@H](CCCCN)C(=O)N2)NC(=O)[C@H](CSSC[C@@H](C(=O)N[C@@H](CCCCN)C(=O)N[C@@H](Cc2ccc(O)cc2)C(=O)N[C@H](C(=O)N[C@@H](Cc2ccccc2)C(N)=O)C(C)C)NC(=O)[C@H](Cc2c[nH]c4ccccc24)NC(=O)[C@H](CCCCN)NC(=O)[C@H](Cc2cnc[nH]2)NC(=O)[C@H]([C@@H](C)O)NC(=O)[C@H](CCCNC(=N)N)NC(=O)[C@H](CO)NC3=O)NC(=O)[C@H](CCCCN)NC(=O)[C@H](CC(=O)O)NC(=O)[C@H](CC(N)=O)NC(=O)[C@H](CC(=O)O)NC(=O)[C@@H]2CCCN2C1=O | 0.03 | 3.4
CC[C@H](C)[C@@H]1NC(=O)[C@@H]2CSSC[C@@H]3NC(=O)[C@H](C(C)C)NC(=O)[C@H](CC(C)C)NC(=O)[C@H](CC(N)=O)NC(=O)[C@@H]4CCCN4C(=O)[C@H](CCCNC(=N)N)NC(=O)[C@H](CSSC[C@H](NC(=O)[C@@H](N)CC(=O)O)C(=O)N[C@@H](CC(C)C)C(=O)NCC(=O)N[C@@H](Cc4ccccc4)C(=O)N[C@@H](CCSC)C(=O)N[C@@H](CCCNC(=N)N)C(=O)N[C@@H](CCCCN)C(=O)N2)NC(=O)[C@H](CSSC[C@@H](C(=O)N[C@@H](CCCCN)C(=O)N[C@@H](Cc2ccc(O)cc2)C(=O)N[C@H](C(=O)N[C@@H](Cc2ccccc2)C(N)=O)C(C)C)NC(=O)[C@H](Cc2c[nH]c4ccccc24)NC(=O)[C@H](CCCCN)NC(=O)[C@H](Cc2cnc[nH]2)NC(=O)[C@H]([C@@H](C)O)NC(=O)[C@H](CCCNC(=N)N)NC(=O)[C@H](CO)NC3=O)NC(=O)[C@H](CCCCN)NC(=O)[C@H](CC(=O)O)NC(=O)[C@H](CCC(=O)O)NC(=O)[C@H](CC(=O)O)NC(=O)[C@@H]2CCCN2C1=O (H-DCLGFMRKCIPDEDKCCRPNLVCSRTHKWCKYVF-NH2; disulfide 2-17, 9-23, 16-30) | 0.28 | > 5
CC[C@H](C)[C@@H]1NC(=O)[C@@H]2CSSC[C@@H]3NC(=O)[C@H](C(C)C)NC(=O)[C@H](CC(C)C)NC(=O)[C@H](CC(N)=O)NC(=O)[C@@H]4CCCN4C(=O)[C@H](CCCNC(=N)N)NC(=O)[C@H](CSSC[C@H](NC(=O)[C@@H](N)CC(=O)O)C(=O)N[C@@H](CC(C)C)C(=O)NCC(=O)N[C@@H](Cc4ccccc4)C(=O)N[C@@H](CCSC)C(=O)N[C@@H](CCCNC(=N)N)C(=O)N[C@@H](CCCNC(=N)N)C(=O)N2)NC(=O)[C@H](CSSC[C@@H](C(=O)N[C@@H](CCCCN)C(=O)N[C@@H](Cc2ccc(O)cc2)C(=O)N[C@H](C(=O)N[C@@H](Cc2ccccc2)C(N)=O)C(C)C)NC(=O)[C@H](Cc2c[nH]c4ccccc24)NC(=O)[C@H](CCCCN)NC(=O)[C@H](Cc2cnc[nH]2)NC(=O)[C@H]([C@@H](C)O)NC(=O)[C@H](CCCNC(=N)N)NC(=O)[C@H](CO)NC3=O)NC(=O)[C@H](CCCCN)NC(=O)[C@H](CC(=O)O)NC(=O)[C@H](CC(N)=O)NC(=O)[C@H](CC(=O)O)NC(=O)[C@@H]2CCCN2C1=O (H-DCLGFMRRCIPDNDKCCRPNLVCSRTHKWCKYVF-NH2; disulfide 2-17, 9-23, 16-30) | 0.13 | > 5
CC[C@H](C)[C@@H]1NC(=O)[C@@H]2CSSC[C@@H]3NC(=O)[C@H](C(C)C)NC(=O)[C@H](CC(C)C)NC(=O)[C@H](CC(N)=O)NC(=O)[C@@H]4CCCN4C(=O)[C@H](CCCNC(=N)N)NC(=O)[C@H](CSSC[C@H](NC(=O)[C@@H](N)CC(=O)O)C(=O)N[C@@H](CC(C)C)C(=O)NCC(=O)N[C@@H](Cc4ccccc4)C(=O)N[C@@H](CCCNC(=N)N)C(=O)N[C@@H](CCCNC(=N)N)C(=O)N[C@@H](CCCCN)C(=O)N2)NC(=O)[C@H](CSSC[C@@H](C(=O)N[C@@H](CCCCN)C(=O)N[C@@H](Cc2ccc(O)cc2)C(=O)N[C@H](C(=O)N[C@@H](Cc2ccccc2)C(N)=O)C(C)C)NC(=O)[C@H](Cc2c[nH]c4ccccc24)NC(=O)[C@H](CCCCN)NC(=O)[C@H](Cc2cnc[nH]2)NC(=O)[C@H]([C@@H](C)O)NC(=O)[C@H](CCCNC(=N)N)NC(=O)[C@H](CO)NC3=O)NC(=O)[C@H](CCCCN)NC(=O)[C@H](CC(=O)O)NC(=O)[C@H](CC(N)=O)NC(=O)[C@H](CC(=O)O)NC(=O)[C@@H]2CCCN2C1=O (H-DCLGFRRKCIPDNDKCCRPNLVCSRTHKWCKYVF-NH2; disulfide 2-17, 9-23, 16-30) | > 4.9 | > 5
CC[C@H](C)[C@@H]1NC(=O)[C@@H]2CSSC[C@@H]3NC(=O)[C@H](C(C)C)NC(=O)[C@H](CC(C)C)NC(=O)[C@H](CC(N)=O)NC(=O)[C@@H]4CCCN4C(=O)[C@H](CCCNC(=N)N)NC(=O)[C@H](CSSC[C@H](NC(=O)[C@@H](N)CC(=O)O)C(=O)N[C@@H](CC(C)C)C(=O)NCC(=O)N[C@@H](Cc4ccccc4)C(=O)N[C@@H](CCSC)C(=O)N[C@@H](CCCNC(=N)N)C(=O)N[C@@H](CCCCN)C(=O)N2)NC(=O)[C@H](CSSC[C@@H](C(=O)N[C@@H](CCCCN)C(=O)N[C@@H](Cc2ccc(O)cc2)C(=O)N[C@H](C(=O)N[C@@H](Cc2ccccc2)C(N)=O)C(C)C)NC(=O)[C@H](CCCCN)NC(=O)[C@H](CCCCN)NC(=O)[C@H](Cc2cnc[nH]2)NC(=O)[C@H]([C@@H](C)O)NC(=O)[C@H](CCCNC(=N)N)NC(=O)[C@H](CO)NC3=O)NC(=O)[C@H](CCCCN)NC(=O)[C@H](CC(=O)O)NC(=O)[C@H](CC(N)=O)NC(=O)[C@H](CC(=O)O)NC(=O)[C@@H]2CCCN2C1=O (H-DCLGFMRKCIPDNDKCCRPNLVCSRTHKKCKYVF-NH2; disulfide 2-17, 9-23, 16-30) | > 5 | > 5
CC[C@H](C)[C@@H]1NC(=O)[C@@H]2CSSC[C@@H]3NC(=O)[C@H](C(C)C)NC(=O)[C@H](CC(C)C)NC(=O)[C@H](CC(N)=O)NC(=O)[C@@H]4CCCN4C(=O)[C@H](CCCNC(=N)N)NC(=O)[C@H](CSSC[C@H](NC(=O)[C@@H](N)CC(=O)O)C(=O)N[C@@H](CC(C)C)C(=O)NCC(=O)N[C@@H](Cc4ccccc4)C(=O)N[C@@H](CCSC)C(=O)N[C@@H](CCCNC(=N)N)C(=O)N[C@@H](CCCCN)C(=O)N2)NC(=O)[C@H](CSSC[C@@H](C(=O)N[C@@H](Cc2c[nH]c4ccccc24)C(=O)N[C@@H](Cc2ccc(O)cc2)C(=O)N[C@H](C(=O)N[C@@H](Cc2ccccc2)C(N)=O)C(C)C)NC(=O)[C@H](Cc2c[nH]c4ccccc24)NC(=O)[C@H](CCCCN)NC(=O)[C@H](Cc2c[nH]cn2)NC(=O)[C@H]([C@@H](C)O)NC(=O)[C@H](CCCNC(=N)N)NC(=O)[C@H](CO)NC3=O)NC(=O)[C@H](CCCCN)NC(=O)[C@H](CC(=O)O)NC(=O)[C@H](CC(N)=O)NC(=O)[C@H](CC(=O)O)NC(=O)[C@@H]2CCCN2C1=O (H-DCLGFMRKCIPDNDKCCRPNLVCSRTHKWCWYVF-NH2; disulfide 2-17, 9-23, 16-30) | > 4.9 | > 5
